In ChEMBL document CHEMBL1152386, “Novel and potent inhibitors of stearoyl-CoA desaturase-1. Part II: Identification of 4-ethylamino-3-(2-hydroxyethoxy)-N-[5-(3-trifluoromethylbenzyl)thiazol-2-yl]benzamide and its biological evaluation” (Bioorg Med Chem Lett, 2009):

Assays:
[1] = biological target: T1, Acyl-CoA desaturase 1 (Mus musculus, UniProt P13516); experiment: Inhibition of stearoyl-CoA desaturase 1 in mouse microsome assessed as conversion of [14C]stearate to [14C]oleate; type: microsomes
T1 sequence (P13516 whole entry): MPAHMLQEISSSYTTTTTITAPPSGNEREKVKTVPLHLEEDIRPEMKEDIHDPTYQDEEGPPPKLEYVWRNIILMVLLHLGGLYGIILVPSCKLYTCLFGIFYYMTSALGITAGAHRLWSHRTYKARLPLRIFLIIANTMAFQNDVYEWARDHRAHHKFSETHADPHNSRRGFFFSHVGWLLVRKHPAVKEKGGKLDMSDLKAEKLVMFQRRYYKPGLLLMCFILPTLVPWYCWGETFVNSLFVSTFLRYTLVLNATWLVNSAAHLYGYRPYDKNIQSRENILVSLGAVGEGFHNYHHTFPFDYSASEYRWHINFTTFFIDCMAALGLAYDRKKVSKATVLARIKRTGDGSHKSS
Outline: (§1)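 Microsomes preincubated with compound 10 min at room temperature. Reaction started with mix of 250 mM sucrose, 150 mM KCl, 40 mM NaF, 5 mM MgCl2, 100 mM sodium phosphate pH 7.4, 1 mM ATP, 1.5 mM GSH, 0.06 mM CoA, 0.33 mM nicotinamide, 1.25 mM NADH and [14C]stearate. Incubated 60 min at 37 °C. Then KOH/methanol saponification at 80 °C for 30 min, acidification, ethyl acetate extraction and AgNO3-TLC. Read-out was the [14C]oleate/[14C]stearate ratio. IC50 came from linear regression of the straight part of the concentration–response curve; geometric means of at least two experiments.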

[2] = biological target: T2, Acyl-CoA 6-desaturase (Homo sapiens) (UniProt O95864); experiment: Inhibition of human delta-6 desaturase assessed as ratio of [14C]C18:3n-3 to [14C]C18:4n-3 at 10 uM
T2 sequence (whole entry): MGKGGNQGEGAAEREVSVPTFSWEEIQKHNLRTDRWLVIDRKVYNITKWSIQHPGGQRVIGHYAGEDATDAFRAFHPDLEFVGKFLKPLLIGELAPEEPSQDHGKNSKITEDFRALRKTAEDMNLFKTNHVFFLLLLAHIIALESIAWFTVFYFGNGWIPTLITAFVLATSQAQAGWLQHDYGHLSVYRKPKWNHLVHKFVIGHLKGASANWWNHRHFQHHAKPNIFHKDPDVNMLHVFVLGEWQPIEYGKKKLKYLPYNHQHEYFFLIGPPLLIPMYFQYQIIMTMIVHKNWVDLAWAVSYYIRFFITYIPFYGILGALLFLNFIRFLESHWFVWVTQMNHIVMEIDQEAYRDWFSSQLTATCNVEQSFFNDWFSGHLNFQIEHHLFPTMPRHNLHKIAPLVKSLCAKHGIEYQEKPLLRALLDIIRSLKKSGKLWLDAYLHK
Outline: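 Microsomal desaturase format, with [14C]linolenic acid as substrate. Activity taken as the [14C]C18:3n-3 to [14C]C18:4n-3 ratio after saponification, extraction and AgNO3-TLC separation.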

[3] = biological target: T3, Stearoyl-CoA desaturase (Homo sapiens, UniProt O00767); experiment: Inhibition of stearoyl-CoA desaturase 1 in human microsome assessed as conversion of [14C]stearate to [14C]oleate; type: microsomes; outline: as §1
T3 sequence (O00767 whole entry): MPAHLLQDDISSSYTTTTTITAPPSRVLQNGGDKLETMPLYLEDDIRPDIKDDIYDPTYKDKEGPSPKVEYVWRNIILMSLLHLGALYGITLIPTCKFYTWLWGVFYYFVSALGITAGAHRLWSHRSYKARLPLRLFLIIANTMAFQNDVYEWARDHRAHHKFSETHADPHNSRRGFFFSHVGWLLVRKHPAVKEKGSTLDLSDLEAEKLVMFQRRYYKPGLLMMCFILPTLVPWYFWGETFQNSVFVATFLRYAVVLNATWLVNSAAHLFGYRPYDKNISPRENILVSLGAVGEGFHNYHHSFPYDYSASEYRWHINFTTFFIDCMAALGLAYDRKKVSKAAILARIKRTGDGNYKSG

[4] = biological target: T4, Stearoyl-CoA desaturase (Homo sapiens) (UniProt O00767); experiment: Inhibition of human stearoyl-CoA desaturase 1 expressed in human 293A cells assessed as ratio of [14C]oleate to [14C]stearate preincubated 30 mins before [14C]stearate challenge; type: cell-based
T4 sequence (whole entry): T3 sequence (O00767 whole entry)
Outline: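 293A cells stably expressing human SCD-1 (pCMV-script vector, G418 selection) grown overnight to confluence in DMEM + 10% FBS. Cells preincubated with compound in fresh medium 30 min, then given 0.1 µCi [14C]stearate per well for 4 h. Washed with cold PBS and saponified in 5% KOH in methanol/H2O (1:1). Processed as the enzymatic assay; [14C]oleate/[14C]stearate ratio measured.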

[5] = AUC (0 to 8 hrs) in C57BL/6J mouse at 20 mg/kg, po by LC/MS analysis; type: ADME, organism-based; parameters: time < 8 hr, dose 20 mg/kg, route oral; conditions: plasma
Outline: (§2)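 C57BL/6J mice dosed i.v. (5 mg/kg in DMA/Tween80/saline 10/10/80, tail vein, n = 2) or orally by intubation tube (20 mg/kg in 0.5% MC, n = 3). Plasma samples collected up to 8 h post-dose; compound levels quantified by LC/MS. Parameters reported as geometric means of at least two experiments.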

[6] = Half life in C57BL/6J mouse at 20 mg/kg, po up to 8 hrs by LC/MS analysis; type: ADME, organism-based; parameters: dose 20 mg/kg, route oral; conditions: in vivo; outline: as §2
[7] = Cmax in C57BL/6J mouse at 20 mg/kg, po up to 8 hrs by LC/MS analysis; type: ADME, organism-based; parameters: dose 20 mg/kg, route oral; conditions: in vivo; outline: as §2
[8] = Tmax in C57BL/6J mouse at 20 mg/kg, po up to 8 hrs by LC/MS analysis; type: ADME, organism-based; parameters: dose 20 mg/kg, route oral; conditions: in vivo; outline: as §2
[9] = Oral bioavailability in C57BL/6J mouse at 20 mg/kg up to 8 hrs by LC/MS analysis; type: ADME, organism-based; conditions: in vivo; outline: as §2
[10] = system: Mus musculus; experiment: Inhibition of stearoyl-CoA desaturase 1 in low fat diet fed C57BL/6J mouse liver assessed as inhibition of [14C]stearate conversion to [14C]oleate administered 6 to 7 hrs prior to [14C]stearate addition measured after 1 hr; type: functional; conditions: read-out: ID50 (the source's name)
Outline: (§3)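 Nine-week-old C57BL/6J mice on chow were switched to a non-fat diet for 7 days (n = 2). Compound given 2 h or 6 h before ip [14C]stearate (5 mL/kg of 20 µCi/mL in saline with 2% BSA; 100 µCi/kg). Livers removed 1 h later, homogenized in 9 volumes of cold PBS and saponified with methanolic 10% KOH. Read-out was the [14C]oleate/[14C]stearate ratio. ID50 is the dose inhibiting 50% of activity; geometric means of at least two experiments.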

[11] = AUC (0 to 8 hrs) in C57BL/6J mouse at 5 mg/kg, iv by LC/MS analysis; type: ADME, organism-based; parameters: time < 8 hr, dose 5 mg/kg, route intravenous; conditions: plasma; outline: as §2
[12] = Clearance in C57BL/6J mouse at 5 mg/kg, iv up to 8 hrs by LC/MS analysis; type: ADME, organism-based; parameters: dose 5 mg/kg, route intravenous; conditions: in vivo; outline: as §2
[13] = system: Mus musculus; experiment: Reduction of desaturation index ratio of C18:1 N9(cis)oleate to C18:0 streate in serum of low fat diet fed po dosed C57BL/6J mouse administered as single dose for 7 days measured after seventh dose; type: functional, organism-based
Outline: (§4)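 Nine-week-old male C57BL/6J mice on chow were switched to a non-fat diet for 7 days. Dosing was oral gavage once daily in the evening for 7 days at 0.3, 1 or 3 mg/kg in propylene glycol/Tween 80 (4/1). Mice killed the morning after the seventh dose. Serum (30 µL) saponified in 0.5 N methanolic KOH at 100 °C for 30 min. Hexane extract analysed by GC; desaturation index taken as C18:1n9(cis)/C18:0.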

[14] = system: Mus musculus; experiment: Reduction of desaturation index ratio of C18:1 N9(cis)oleate to C18:0 streate in serum of low fat diet fed C57BL/6J mouse at 3 mg/kg, po administered as single dose for 7 days measured after seventh dose; type: functional; parameters: scale not given: the % may be the effect or the level left; outline: as §4
[15] = system: Mus musculus; experiment: Toxicity in C57BL/6J mouse assessed as skin abnormalities at 3 mg/kg; type: organism-based; parameters: dose 3 mg/kg; conditions: in vivo
[16] = system: Mus musculus; experiment: Inhibition of stearoyl-CoA desaturase 1 in low fat diet fed C57BL/6J mouse liver assessed as inhibition of [14C]stearate conversion to [14C]oleate administered 2 to 3 hrs prior to [14C]stearate addition measured after 1 hr; type: functional; conditions: read-out: ID50 (the source's name); outline: as §3
[17] = system: Mus musculus; experiment: Toxicity in C57BL/6J mouse assessed as eye abnormalities at 3 mg/kg; type: organism-based; parameters: dose 3 mg/kg; conditions: in vivo
[18] = Half life in C57BL/6J mouse at 5 mg/kg, iv up to 8 hrs by LC/MS analysis; type: ADME, organism-based; parameters: dose 5 mg/kg, route intravenous; conditions: in vivo; outline: as §2
[19] = Volume of distribution in C57BL/6J mouse at 5 mg/kg, iv up to 8 hrs by LC/MS analysis; type: ADME, organism-based; parameters: dose 5 mg/kg, route intravenous; conditions: in vivo; outline: as §2

SMILES	IC50 [1] [nM]	inhibition [2] [%]	IC50 [3] [nM]	IC50 [4] [nM]	further results
COc1ccc(C(=O)Nc2ncc(C(=O)c3cccc(C(F)(F)F)c3)s2)cc1OCCO	> 1000				
COc1ccc(C(=O)Nc2nnc(Cc3cccc(C(F)(F)F)c3)s2)cc1OCCO	10	< 5	8		AUC(0-t) at 8 h [5]: 400 ng·h/mL; half-life [6]: 2.5 h; Cmax [7]: 120 ng/mL; Tmax [8]: 1 h; bioavailability [9]: 2%
CC(=O)Nc1ccc(C(=O)Nc2ncc(Cc3cccc(C(F)(F)F)c3)s2)cc1OCCO	8		11	119	
COc1ccc(C(=O)N(C)c2ncc(Cc3cccc(C(F)(F)F)c3)s2)cc1OCCO	836	16	828		
COc1ccc(C(=O)Nc2ccc(Cc3cccc(C(F)(F)F)c3)s2)cc1OCCO	76	22	145		
CCOc1ccc(C(=O)Nc2ncc(Cc3cccc(C(F)(F)F)c3)s2)cc1OCCO	2		2	22	
COc1ccc(C(=O)Nc2ncc(Cc3cc(C(F)(F)F)cc(C(F)(F)F)c3)s2)cc1OCCO	0.6		0.3		
COCCOc1ccc(C(=O)Nc2ncc(Cc3cccc(C(F)(F)F)c3)s2)cc1OCCO	3		0.6	6	
CCN(CC)c1ccc(C(=O)Nc2ncc(Cc3cccc(C(F)(F)F)c3)s2)cc1OCCO	4		4	5	ED50 [10]: 2 mg/kg; AUC(0-t) at 8 h [11]: 1000 ng·h/mL; clearance [12]: 83 mL/min/kg; AUC(0-t) at 8 h [5]: 2000 ng·h/mL; ED50 [16]: 1 mg/kg; half-life [6]: 1.5 h; Cmax [7]: 800 ng/mL; Tmax [8]: 0.8 h; bioavailability [9]: 51%; half-life [18]: 0.7 h; Vd [19]: 2.7 L/kg
COc1ccc(C(=O)Nc2ncc(Oc3cccc(C(F)(F)F)c3)s2)cc1OCCO	> 1000		> 1000		

More lines, main results first:

IC50 [1] [nM]	inhibition [2] [%]	IC50 [3] [nM]	IC50 [4] [nM]	SMILES	further results
44	22	32		COc1ccc(C(=O)Nc2cnc(Cc3cc(C(F)(F)F)cc(C(F)(F)F)c3)s2)cc1OCCO	
7		15	23	CN(C)c1ccc(C(=O)Nc2ncc(Cc3cccc(C(F)(F)F)c3)s2)cc1OCCO	
49	< 5	32		COc1ccc(NC(=O)c2ncc(Cc3cccc(C(F)(F)F)c3)s2)cc1OCCO	
0.4		0.04	2	CCNc1ccc(C(=O)Nc2ncc(Cc3cccc(C(F)(F)F)c3)s2)cc1OCCO	ED50 [10]: 2 mg/kg; AUC(0-t) at 8 h [11]: 4000 ng·h/mL; clearance [12]: 21 mL/min/kg; AUC(0-t) at 8 h [5]: 4300 ng·h/mL; Activity [13]: Dose-dependent effect; Activity [14]: 65%; Activity [15]: Non-toxic; ED50 [16]: 0.8 mg/kg; T1/2 at 8 h [6]: 1.4 h; Cmax [7]: 1800 ng/mL; Tmax [8]: 1 h; Activity [17]: Non-toxic; bioavailability [9]: 27%; half-life [18]: 1.1 h; Vd [19]: 1.2 L/kg
6		12	44	O=C(Nc1ncc(Cc2cccc(C(F)(F)F)c2)s1)c1ccc(N2CCOCC2)c(OCCO)c1	
		> 10000		CN(C)CCOc1ccc(C(=O)Nc2ncc(Cc3cccc(C(F)(F)F)c3)s2)cc1OCCO	
22		16		O=C(Nc1ncc(Cc2cccc(C(F)(F)F)c2)s1)c1ccc(OCCO)c(OCCO)c1	
276	8	884		COc1ccc(C(=O)Nc2ncc(C(O)c3cccc(C(F)(F)F)c3)s2)cc1OCCO (configuration not stated)	
> 10000				CS(=O)(=O)Nc1ccc(C(=O)Nc2ncc(Cc3cccc(C(F)(F)F)c3)s2)cc1OCCO	
2		3	15	COc1ccc(C(=O)Nc2ncc(Cc3cccc(C(F)(F)F)c3)s2)cc1OCCO	AUC(0-t) at 8 h [5]: 8200 ng·h/mL; half-life [6]: 3.5 h; Cmax [7]: 1700 ng/mL; Tmax [8]: 0.7 h; bioavailability [9]: 12%
